Rows were chosen to be rich in hits. Some 2.7% of all compounds tested hit in one or more screens of this group.
NTR1 agonist – NTR1 (human) agonism; NTR1-U2OS beta-arrestin-GFP spot imaging, agonist mode; activation, % at 20 µM; hit rate 0.17% among 330,000;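 active means activation at or above 40% of the spot to cytoplasm intensity ratio, with at least 20 cells analyzed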;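 further: 0% = DMSO without peptide and 100% = 100 nM NTR1 peptide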
MC4R ag barr – agonists of human melanocortin 4 receptor (MC4R) beta-arrestin. hit rate 0.98% among 360,000. AID 540308. activation, % at 8.9 µM. U2OS MC4R beta-arrestin complementation, luminescence; percent of melanotan II response, DMSO zero. P32245;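 active means activation above a per-plate cutoff, the mean activation of sample wells on that plate plus 3 SD, cut at about 8% in these data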
MC4R antag cAMP – human MC4R antagonism in cAMP assay; AID 540295; inhibition, % at 6.5 µM; hit rate 0.48% among 360,000; MC4R-expressing cells, MTII-stimulated cAMP, LANCE TR-FRET; P32245;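 active means inhibition above its plate's cutoff, the mean of tested wells on that plate plus 3 SD, cut at about 29% in these data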;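 further: 0% = Melanotan II alone and 100% = Melanotan II plus saturating MCL0020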
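Material: U2OS-MC4R stable cell line | Reagent: Melanotan II challenge after compound preincubation | Doses: One concentration, 6.5 µM nominal | Incubation: 30-min compound preincubation, 1-h Melanotan II challenge, 1-h detection, room temperature | Signal: TR-FRET cAMP assay | Replicates: One well per compound, no replicates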
m5-HT2A agonist – activates the mouse 5-HT2A serotonin receptor | activation, % at 7.6 µM | P35363 | CHO-K1 mHTR2A beta-arrestin complementation, luminescence; percent of 30 µM serotonin response | hit rate 0.66% among 360,000;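 active means activation above a run cutoff, the mean activation of all tested compounds plus 3 SD, cut at about 14% in these data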;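 further: 0% = plate median of compound wells and 100% = 30 µM serotonin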
Hep lipid drop – modulators of hepatic lipid droplet formation; AML12 mouse hepatocytes, oleate lipid droplets, BODIPY imaging; inhibition, % at 6.5 µM; hit rate 0.4% among 240,000; AID 1656;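 active means lipid droplet intensity inhibited by at least 50%, with more than 500 cells counted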
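Test system: AML12 mouse liver cells; schedule: overnight exposure; technique: high-content imaging of BODIPY-stained droplets and DAPI nuclei; read-out: % inhibition of corrected integrated BODIPY droplet signal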
PREPL inhibitor – inhibits the human prolyl oligopeptidase-like enzyme; AID 2751; hit rate 0.68% among 320,000; inhibition, % at 5.96 µM; recombinant PREPL, fluorescence polarization activity-based probe; Q4J6C6;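 further: 0% = enzyme with DMSO and 100% = wells lacking enzyme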
Target sequence (Q4J6C6 whole entry, looked up): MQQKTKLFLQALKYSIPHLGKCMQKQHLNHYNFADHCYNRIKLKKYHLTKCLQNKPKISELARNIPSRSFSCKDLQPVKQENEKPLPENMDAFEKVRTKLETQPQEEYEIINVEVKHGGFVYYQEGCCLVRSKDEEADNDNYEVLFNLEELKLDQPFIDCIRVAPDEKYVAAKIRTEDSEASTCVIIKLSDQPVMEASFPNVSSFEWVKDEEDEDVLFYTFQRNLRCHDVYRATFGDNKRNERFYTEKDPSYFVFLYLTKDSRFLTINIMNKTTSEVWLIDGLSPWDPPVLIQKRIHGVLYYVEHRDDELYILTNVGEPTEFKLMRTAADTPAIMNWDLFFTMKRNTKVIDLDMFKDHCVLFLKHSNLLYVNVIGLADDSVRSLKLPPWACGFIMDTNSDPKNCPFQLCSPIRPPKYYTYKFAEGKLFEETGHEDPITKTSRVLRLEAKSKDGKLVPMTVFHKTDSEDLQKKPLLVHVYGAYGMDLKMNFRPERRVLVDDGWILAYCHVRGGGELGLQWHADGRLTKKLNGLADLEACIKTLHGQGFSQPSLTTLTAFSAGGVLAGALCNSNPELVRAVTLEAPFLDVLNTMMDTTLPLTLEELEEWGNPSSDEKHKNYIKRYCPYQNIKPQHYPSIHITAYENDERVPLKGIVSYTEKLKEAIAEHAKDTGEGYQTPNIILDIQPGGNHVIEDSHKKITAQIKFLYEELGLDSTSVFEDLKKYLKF
PREPL inh cf – human PREPL inhibition, confirmation. shares compounds with PREPL inhibitor. recombinant PREPL, fluorescence polarization activity probe. inhibition, % at 5.96 µM. hit rate 67% among 2,000;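 further: 0% = protein with DMSO and 100% = wells lacking protein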
The depositor's hits bear a star. Unless noted, no stated cut-off is given here; in the data, active means inhibition above about 43%; inactive means the rest.

`CCOC(=O)C1CCCN(C(=O)C2c3ccccc3Oc3ccccc32)C1` (configuration not stated) gave NTR1 agonist 1.4, MC4R ag barr 1.0, MC4R antag cAMP 7.8, m5-HT2A agonist 2.7, Hep lipid drop -12.8, PREPL inhibitor 65.3* and PREPL inh cf -1.9.
For C[C@H](CO)N1C[C@H](C)[C@@H](CN(C)S(=O)(=O)c2ccc(F)cc2)Oc2c(NC(=O)Cc3ccccc3)cccc2C1=O the results were NTR1 agonist 1.8, MC4R ag barr -0.1, MC4R antag cAMP 9.4, m5-HT2A agonist 3.6, PREPL inhibitor 43.9* and PREPL inh cf 30.2.
`Cc1ccc2nc3c(cc(C(=O)NCCc4ccccc4)c(=N)n3CCN3CCOCC3)c(=O)n2c1` gave NTR1 agonist 3.5, MC4R ag barr -1.3, MC4R antag cAMP -1.5, m5-HT2A agonist -2.7, Hep lipid drop -6.9, PREPL inhibitor 44.8* and PREPL inh cf 42.0.
For C[C@H](CO)N1C[C@H](C)[C@@H](CN(C)C(=O)Nc2ccc(C(F)(F)F)cc2)Oc2ccc(NC(=O)c3ccncc3)cc2C1=O the results were NTR1 agonist 1.1, MC4R ag barr -1.1, MC4R antag cAMP 4.1, m5-HT2A agonist 0.2, PREPL inhibitor 50.9* and PREPL inh cf 46.2*.
Screening Cc1cc(-c2nn3c(-c4ccccc4)nnc3s2)c2ccccc2n1 returned NTR1 agonist 11.1, MC4R ag barr 0.1, MC4R antag cAMP -33.0, m5-HT2A agonist 3.3, Hep lipid drop -8.0 and PREPL inhibitor 2.5.
For Cc1ccc(N2C(=O)CC(c3c[nH]c4ccccc34)C2=O)cc1 (configuration not stated) the results were NTR1 agonist 1.3, MC4R ag barr -1.0, MC4R antag cAMP 3.1, m5-HT2A agonist 7.7, Hep lipid drop 2.6 and PREPL inhibitor -7.2.
COc1ccc(CC(=O)N2CCN(S(=O)(=O)c3cc(Cl)ccc3Cl)CC2)cc1 was read as NTR1 agonist 0.9, MC4R ag barr -0.7, MC4R antag cAMP -3.0, m5-HT2A agonist 6.5, PREPL inhibitor 79.5* and PREPL inh cf 17.6.
`COc1ccc(-c2csc(NC(=O)CSc3nnc(Nc4ccccc4C)s3)n2)cc1` gave NTR1 agonist -0.7, MC4R ag barr -3.3, MC4R antag cAMP 2.4, m5-HT2A agonist 4.1, Hep lipid drop inconclusive and PREPL inhibitor -9.1.
O=C(C1=NNCC1c1ccccc1)C1CO1 (configuration not stated) was read as MC4R ag barr -2.1, MC4R antag cAMP 6.2, m5-HT2A agonist 3.4 and Hep lipid drop 3.5.
CCN(C(=O)CN1CCN(S(=O)(=O)c2cc(Cl)ccc2Cl)CC1)c1c(N)n(Cc2ccccc2)c(=O)[nH]c1=O was read as NTR1 agonist -0.8, MC4R ag barr -0.1, MC4R antag cAMP 0.7, m5-HT2A agonist 8.9, Hep lipid drop 2.9, PREPL inhibitor 64.5* and PREPL inh cf 60.7*.
For CCOC(=O)N1CCN(CC(=O)Nc2cc(OC)c(OC)cc2C#N)CC1 the results were NTR1 agonist 3.3, MC4R ag barr 0.6, MC4R antag cAMP 9.6, m5-HT2A agonist 1.6, Hep lipid drop 2.0 and PREPL inhibitor 1.2.
For CCN1CCN(S(=O)(=O)c2ccc(Cl)c(C(=O)N(C)Cc3cccc(Cl)c3Cl)c2)CC1 the results were NTR1 agonist 0.7, MC4R ag barr -1.4, MC4R antag cAMP 3.8, m5-HT2A agonist -7.4, PREPL inhibitor 55.2* and PREPL inh cf 42.5.
`CC1(C(=O)Nc2cccc(NS(C)(=O)=O)c2)CCN1Cc1ccccc1OC(F)F` (configuration not stated) gave MC4R ag barr -1.3, MC4R antag cAMP 4.1 and m5-HT2A agonist -5.8.
For COc1ccccc1/C=C/C1(C(=O)NC2CCCC2)CC(=O)N1c1ccc(C)cc1 (configuration not stated) the results were NTR1 agonist 0.4, MC4R ag barr -1.5, MC4R antag cAMP -5.5, m5-HT2A agonist -3.8, Hep lipid drop 23.9 and PREPL inhibitor 11.6.
Screening O=C(CCC(=O)N1CCN(S(=O)(=O)c2ccccc2)CC1)c1ccc(Br)cc1 returned NTR1 agonist -0.9, MC4R ag barr -0.5, MC4R antag cAMP 6.8, m5-HT2A agonist -1.5 and PREPL inhibitor -0.3.
CC1(C)CC(=O)C(C(=O)c2ccccc2)C(=O)C1Cl (configuration not stated) was read as NTR1 agonist 0.2, MC4R ag barr -0.3, MC4R antag cAMP 4.0, m5-HT2A agonist -0.7, Hep lipid drop 2.3 and PREPL inhibitor -5.7.
O=[N+]([O-])c1cc(C=Nc2cccc3c(O)cccc23)ccc1Cl was read as NTR1 agonist 8.1, Hep lipid drop -11.3 and PREPL inhibitor 39.7.

Screens: PubChem BioAssay, several laboratories
